The values that follow come from ChEMBL document CHEMBL1124067, “Design of potent cyclic gonadotropin releasing hormone antagonists” (J Med Chem, 1988).

The test system of experiment [1] is Rattus norvegicus. Put plainly: Effect of oral administration of compound (3 mg) on LH secretion by castrated male rats; ng of LH/mL. The class given is functional. In short, it runs like this:
(§1)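 Adult Sprague-Dawley male rats, castrated under light ether anesthesia 7-10 days before assay. Peptide dissolved in 2 N HOAc, then diluted in 0.1% BSA-0.04 M phosphate buffer pH 7.4. Given by gavage tube (0.5 mL) under ether. Blood sampled before treatment and 5 h after. Plasma LH in ng/mL, mean ± SEM, five rats per treatment.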

Experiment [2] has as its system Rattus norvegicus. Put plainly: In vivo antiovulatory assay (AOA) carried out in rats injected sc. The class given is functional. The gist of the method:
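Antiovulatory assay following Corbin and Beattie. Cycling rats injected sc at noon on proestrus with peptide dissolved in saline (200 μL). Dose in micrograms; read-out is the number of rats ovulating out of the total.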

The species named for experiment [3] is Rattus norvegicus. As to the kind of experiment: Effect on GnRH-induced LH secretion in intact male rats at 25 ug of compound along with 50 ng of GnRH; ng of LH/mL. The class given is functional. In short, it runs like this: (§2)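 Intact adult male Sprague-Dawley rats. Antagonist injected iv into the jugular vein (1 mL) under ether, immediately before GnRH. Peptide dissolved in 2 N HOAc, then diluted in 0.1% BSA-0.04 M phosphate buffer pH 7.4. Blood taken 10 min after injection. Plasma LH in ng/mL ± SEM, six rats per treatment.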

Experiment [4] is filed under the species Rattus norvegicus. Put plainly: Effect on GnRH-induced LH secretion in intact male rats at 100 ug of compound along with 50 ng of GnRH; ng of LH/mL. It is filed as functional. The gist of the method: as §2
Experiment [5] has as its target T1, Gonadotropin-releasing hormone receptor (Rattus norvegicus) (UniProt P30969).
T1 sequence (whole entry): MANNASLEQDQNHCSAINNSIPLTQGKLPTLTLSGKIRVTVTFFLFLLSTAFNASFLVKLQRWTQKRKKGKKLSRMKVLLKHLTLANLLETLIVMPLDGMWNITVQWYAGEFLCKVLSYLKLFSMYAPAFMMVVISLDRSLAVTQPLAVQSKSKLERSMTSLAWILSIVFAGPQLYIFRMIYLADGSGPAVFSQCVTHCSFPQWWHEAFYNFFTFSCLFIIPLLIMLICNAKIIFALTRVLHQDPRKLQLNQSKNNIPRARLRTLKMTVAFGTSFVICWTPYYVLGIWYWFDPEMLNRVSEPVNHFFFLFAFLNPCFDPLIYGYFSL
Put plainly: Inhibition of GnRH-stimulated LH secretion by cultured dispersed anterior pituitary cells. It is filed as functional, cell-based. As to conditions: Pituitary gland cell. The gist of the method:
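Cultured dispersed anterior pituitary cells. Antagonist inhibition of GnRH-stimulated LH secretion measured. Potency expressed relative to the standard [Ac-Δ3Pro1,DFpa2,DTrp3,6]GnRH (=1), with confidence range in parentheses.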

Experiment [6] concerns the target T2, Gonadotropin-releasing hormone receptor (Rattus norvegicus, UniProt P30969).
T2 sequence (P30969 whole entry): T1 sequence (whole entry)
Put plainly: Inhibitory binding constant for Gonadotropin-releasing hormone receptor.

For experiment [7], the system named is Rattus norvegicus. As to the kind of experiment: Effect of oral administration of compound (1 mg) on LH secretion by castrated male rats; ng of LH/mL. The class given is functional. In short, it runs like this:
as §1

The species entered for experiment [8] is Rattus norvegicus. Put plainly: Effect on GnRH-induced LH secretion in intact male rats at 50 ng of compound; ng of LH/mL. It is filed as functional.
The species named for experiment [9] is Rattus norvegicus. As to the kind of experiment: Effect on GnRH-induced LH secretion in intact male rats at 20 ng of compound; ng of LH/mL. It is filed as functional.

pKd: −log10 of the molar value. “And” between values parts separate entries of the source, which are not always exact repeats. Equal entries are not always repeated. Positions of bridges follow the written chain, without caps; N, C: chain ends. Non-standard residues stand in square brackets, D forms with d. Residues, ends and D or L forms follow the SMILES beside them. dPhe(4-Cl) = N[C@H](Cc1ccc(Cl)cc1)C(=O)O; dPhe(4-F) = N[C@H](Cc1ccc(F)cc1)C(=O)O; d2Nal = N[C@H](Cc1ccc2ccccc2c1)C(=O)O; d3Pal = N[C@H](Cc1cccnc1)C(=O)O

`CC(=O)NC[C@H](NC(=O)[C@@H](Cc1cccnc1)NC(=O)[C@@H](Cc1ccc(Cl)cc1)NC(=O)[C@@H](Cc1ccc2ccccc2c1)NC(C)=O)C(=O)N[C@@H](CCCN=C(N)N)C(=O)N[C@H](Cc1cccnc1)C(=O)N[C@@H](CC(C)C)C(=O)N[C@@H](CCCN=C(N)N)C(=O)N1CCC[C@H]1C(=O)N[C@@H](CC(N)=O)C(N)=O` returned an Activity in the experiment on Rattus norvegicus [1] of 8.22. In the experiment on Rattus norvegicus [2], this molecule had a Dose of 50 µg.
Consider `CC(=O)N[C@H](Cc1ccc2ccccc2c1)C(=O)N[C@H](Cc1ccc(Cl)cc1)C(=O)N[C@H](Cc1cccnc1)C(=O)N[C@H]1CSSC[C@@H](C(N)=O)NC(=O)[C@@H]2CCCN2C(=O)[C@H](CCCNC(=N)N)NC(=O)[C@H](CC(C)C)NC(=O)[C@@H](Cc2cccnc2)NC(=O)[C@H](CCCNC(=N)N)NC1=O` (Ac-[d2Nal][dPhe(4-Cl)][d3Pal]CR[d3Pal]LRPC-NH2; disulfide 4-10), for which the Activity in the experiment with Rattus norvegicus [1] amounted to 8.31; in the experiment listed under Rattus norvegicus [3] it was 1.62; in the experiment filed under Rattus norvegicus [4], 1.4. The Dose with Rattus norvegicus [2] was 10 µg and 25 µg.
As to `CC(=O)N[C@H](Cc1ccc2ccccc2c1)C(=O)N[C@H](Cc1ccc(F)cc1)C(=O)N[C@H](Cc1c[nH]c2ccccc12)C(=O)N[C@@H](CO)C(=O)N[C@@H](Cc1ccc(O)cc1)C(=O)N[C@H](CCCN=C(N)N)C(=O)N[C@@H](CC(C)C)C(=O)N[C@@H](CCCN=C(N)N)C(=O)N1CCC[C@H]1C(=O)NCC(N)=O` (Ac-[d2Nal][dPhe(4-F)][dW]SY[dR]LRPG-NH2), the Relative potency in experiment [5] worked out at 0.6. In addition, the pKd (usually the negative decadic logarithm of the Kd, by convention in mol/L) in [6] is 9.19. This molecule displayed an Activity in the experiment with Rattus norvegicus [7] of 6.4. Further, the Dose in the experiment with Rattus norvegicus [2] worked out at 1 µg.
For the molecule `CC(C)C[C@H](NC(=O)CNC(=O)[C@H](Cc1ccc(O)cc1)NC(=O)[C@H](CO)NC(=O)[C@H](Cc1c[nH]c2ccccc12)NC(=O)[C@H](Cc1cnc[nH]1)NC(=O)[C@@H]1CCC(=O)N1)C(=O)N[C@@H](CCCNC(=N)N)C(=O)N1CCC[C@H]1C(=O)NCC(N)=O` [GONADORELIN], the Activity in the experiment listed under Rattus norvegicus [8] was found to be 2.42; in the experiment listed under Rattus norvegicus [9] it was 1.84.
